Test [1] has as its system HCT-116. Briefly: Cytotoxicity against human HCT116 cells assessed as cell viability at 15 uM after 48 hrs by MTT assay relative to control. Type of test: functional. As to conditions: HCT-116, 48 h, read-out: Activity. In outline:
(§1)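 HCT116 cells seeded in 24-well plates two days prior, treated 48 h in fresh complete medium (DMSO ≤0.5% v/v; DMSO-only control); MTT 0.5 mg/ml final added for last hour, formazan dissolved in DMSO:ethanol 50:50, A570 minus A690; viability as % of control; IC50 from 2.5–20 range dose-response; mean ± SEM of 4 independent experiments.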

In test [2] the test system is HCT-116. The test is described as follows: Induction of morphological changes in human HCT116 cells assessed as floating cells at 15 to 100 uM after 48 hrs by microscopic analysis. The format is functional, cell-based.
The subject of test [3] is HCT-116. Briefly: Cell cycle arrest in human HCT116 cells assessed as accumulation at S and G2/M phase at 15 uM after 48 hrs by flow cytometry analysis. Type of test: functional, cell-based. The gist of the method: (§2)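 HCT116 cells (RPMI 1640, 6% FBS, 37 °C, 5% CO2) seeded two days ahead, exposed 48 h; floating plus attached cells collected by trypsinization, fixed in 70% ethanol at 4 °C 15 min, stained with PI/RNase A at 37 °C 15 min; ≥40 000 single cells counted by flow cytometry; phases fitted by Watson Pragmatic model; 3 independent experiments.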
In general terms: Flow cytometry measures light scatter and fluorescence of single cells or particles in a stream.

Test [4] has as its system HCT-116. The test is described as follows: Cytotoxicity against human HCT116 cells assessed as cell viability at 10 uM after 48 hrs by MTT assay relative to control. The conditions noted are these: HCT-116, 48 h, read-out: Activity. The format is functional. The gist of the method:
as §1
(Tetrazolium assays rely on reduction of a dye to a coloured formazan, in cell work by metabolically active cells.)

The subject of test [5] is HCT-116. The test is described as follows: Cytotoxicity against human HCT116 cells assessed as cell viability after 48 hrs by MTT assay. The conditions noted are these: HCT-116, 48 h. Type of test: functional, cell-based. In outline:
as §1

Test [6] deals with HCT-116. The test is described as follows: Cytotoxicity against human HCT116 cells assessed as cell viability at 30 uM after 48 hrs by MTT assay relative to control. The format is functional. The conditions noted are these: HCT-116, 48 h, read-out: Activity. The gist of the method: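 HCT116 cells grown in RPMI 1640 with 6% FBS, 0.1 mM sodium pyruvate and 10 mM HEPES at 37 °C in 5% CO2, seeded at 70 000 cells/mL two days before treatment. Exposure 48 h in fresh complete medium, DMSO ≤0.5% (v/v), DMSO-only controls. MTT (0.5 mg/ml final) added for the last hour, formazan dissolved in DMSO:ethanol 50:50, A570 minus A690. Viability given as % of control; mean ± SEM of 4 independent experiments; Student's t-test.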

For test [7], the system named is HCT-116. The test is described as follows: Cell cycle arrest in human HCT116 cells assessed as increase of p53 expression at 5 to 10 uM after 48 hrs by Western blot analysis. Type of test: functional, cell-based. The gist of the method: (§3)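 Cells seeded two days before 48 h exposure; floating and attached cells harvested, lysed in ice-cold RIPA with PMSF, phosphatase and protease inhibitors; 20 µg protein by SDS-PAGE, PVDF transfer, milk blocking, primary antibody (p53 DO-1, p27 C-19, PARP-1 F-2) overnight, HRP secondary, chemiluminescence; band intensity quantified, β-actin loading control.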
In general terms: In western blotting, separated proteins are transferred to a membrane and probed.

The test system of test [8] is HCT-116. Briefly: Induction of apoptosis in human HCT116 cells assessed as cleavage of PARP1 at 5 to 10 uM after 48 hrs by Western blot analysis. The format is functional, cell-based. In outline:
as §3

In test [9] the test system is HCT-116. The test is described as follows: Cell cycle arrest in human HCT116 cells assessed as accumulation at sub-G1 phase at 5 to 10 uM after 48 hrs by flow cytometry analysis. Type of test: functional, cell-based. The gist of the method: as §2
Test [10] deals with HCT-116. The test is described as follows: Induction of apoptosis in human HCT116 cells assessed as nuclear condensation after 48 hrs by fluorescence microscopic analysis. The format is functional, cell-based. In outline: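 After 48 h exposure, floating and attached cells harvested, fixed in 4% paraformaldehyde 15 min at room temperature, cytospun onto polylysine slides, Hoechst-stained; apoptotic fraction = condensed nuclei over total nuclei, >500 cells per slide counted by fluorescence microscopy; mean ± SEM of ≥3 independent experiments.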

Test [11] deals with HCT-116. The test is described as follows: Cell cycle arrest in human HCT116 cells assessed as accumulation at S and G2/M phase at 5 to 10 uM after 48 hrs by flow cytometry analysis. The format is functional, cell-based. The gist of the method:
as §2

Test [12] relates to HCT-116. The test is described as follows: Induction of morphological changes in human HCT116 cells assessed as floating cells at 10 to 100 uM after 48 hrs by microscopic analysis. Type of test: functional, cell-based.
For test [13], the system named is HCT-116. Briefly: Cell cycle arrest in human HCT116 cells assessed as accumulation at S and G2/M phase at IC50 after 48 hrs by flow cytometry analysis. Type of test: functional, cell-based. In outline:
as §2

Test [14] deals with HCT-116. The test is described as follows: Cell cycle arrest in human HCT116 cells assessed as increase of p27 expression at 5 to 10 uM after 48 hrs by Western blot analysis. Type of test: functional, cell-based. The gist of the method:
as §3

Test [15] deals with HCT-116. Briefly: Induction of apoptosis in human HCT116 cells assessed as cleavage of PARP1 at 10 to 15 uM after 48 hrs by Western blot analysis. Type of test: functional, cell-based. The gist of the method: as §3
Test [16] concerns HCT-116. Briefly: Cell cycle arrest in human HCT116 cells assessed as accumulation at sub-G1 phase at 10 to 15 uM after 48 hrs by flow cytometry analysis. Type of test: functional, cell-based. In outline: as §2
Test [17] relates to HCT-116. Briefly: Cell cycle arrest in human HCT116 cells assessed as accumulation at S and G2/M phase at 10 to 15 uM after 48 hrs by flow cytometry analysis. The format is functional, cell-based. In outline:
as §2

In ChEMBL document CHEMBL2401708, “Superior anticancer activity of halogenated chalcones and flavonols over the natural flavonol quercetin” (Eur J Med Chem, 2013) one finds viability, Activity and IC50 data, which are given here for 31 compounds.

The source made the active and inactive calls. The calls are words filed in the database; no cut-off is given here.

The term IC50 denotes the midpoint of a concentration-inhibition curve.

As to `COc1cc(/C=C/C(=O)c2ccccc2O)cc(OC)c1OC`, the viability at 15 µM in the test with HCT-116 [1] worked out at 83.7%.
Turning to `COc1cccc(-c2oc3ccccc3c(=O)c2O)c1`, in the test with HCT-116 [1], the viability at 15 µM is 39.5%.
In the case of `COc1ccccc1-c1oc2ccccc2c(=O)c1O`, the viability at 15 µM in the test on HCT-116 [1] came to 89.1%.
`O=C(/C=C/c1ccc(C(F)(F)F)cc1)c1ccccc1O`: the outcome with HCT-116 [2] was Active. In addition, the outcome with HCT-116 [3] was inactive. Moreover, the viability at 15 µM in the test with HCT-116 [1] turned out to be 85.1%.
For `O=c1c(O)c(-c2ccc(F)cc2)oc2ccccc12`, the viability at 10 µM in the test with HCT-116 [4] was found to be 61.1%. Further, the viability at 15 µM with HCT-116 [1] worked out at 49.2%. Moreover, in the test with HCT-116 [5], the IC50 was determined as 14.4 µM.
For `O=c1c(O)c(-c2cccc(F)c2)oc2ccccc12` the same measures were 60.9%, 45.9% and 13 µM.
For the compound `O=C(/C=C/c1ccccc1)c1ccccc1O` [2'-HYDROXYCHALCONE], in the test on HCT-116 [1], the viability at 15 µM was found to be 91.7%.
As to `O=c1c(O)c(-c2cccc(Cl)c2)oc2ccccc12`, in the test on HCT-116 [4], the viability at 10 µM is 43.8%. Further, the viability at 15 µM in the test on HCT-116 [1] amounted to 32.9%. For the same compound, in the test with HCT-116 [5], the IC50 came to 8.1 µM.
Taken in the same sequence, the figures for `O=C(/C=C/c1cccc(F)c1)c1ccccc1O` were 90.2%, 45.3% and 14.5 µM.
For the compound `O=c1c(O)c(-c2ccccc2)oc2ccccc12` [FLAVONOL], the viability at 15 µM in the test with HCT-116 [1] is 64.6%.
Turning to `Cc1cccc(/C=C/C(=O)c2ccccc2O)c1`, in the test on HCT-116 [1], the viability at 15 µM was determined as 85.9%.
`O=C(/C=C/c1cccc(Cl)c1)c1ccccc1O`: in the test on HCT-116 [4], the viability at 10 µM amounted to 75.8%. Further, the viability at 15 µM in the test with HCT-116 [1] is 37.5%. Besides, the IC50 in the test with HCT-116 [5] came to 13.2 µM.
Taken in the same sequence, the figures for `O=c1c(O)c(-c2ccc(Cl)cc2)oc2ccccc12` were 40.8%, 38% and 6.8 µM.
Take `O=c1c(O)c(-c2ccc(O)c(O)c2)oc2cc(O)cc(O)c12` [QUERCETIN]: the viability at 30 µM in the test on HCT-116 [6] was 59.7%.
`O=c1c(O)c(-c2ccc(Br)cc2)oc2ccccc12`: the outcome in the test with HCT-116 [7], in the test on HCT-116 [8], in the test on HCT-116 [9], with HCT-116 [11], with HCT-116 [12] and with HCT-116 [13] was Active. Moreover, the result in the test with HCT-116 [14] was Active. Also, the viability at 10 µM in the test on HCT-116 [4] worked out at 32.8%. Besides, in the test on HCT-116 [1], the viability at 15 µM turned out to be 29.2%. The Activity entry in the test with HCT-116 [10] is “Dose-dependent effect”. Further, in the test with HCT-116 [5], the IC50 was 4.6 µM.
In the case of `Cc1cccc(-c2oc3ccccc3c(=O)c2O)c1`, the viability at 15 µM with HCT-116 [1] stood at 38.7%.
Turning to `COc1cc(OC)c(/C=C/C(=O)c2ccccc2O)c(OC)c1`, the viability at 15 µM with HCT-116 [1] turned out to be 91.1%.
`COc1ccc(-c2oc3ccccc3c(=O)c2O)cc1`: the viability at 15 µM in the test on HCT-116 [1] is 96%.
On to `O=c1c(O)c(-c2cccc(Br)c2)oc2ccccc12`, for which, in the test on HCT-116 [4], the viability at 10 µM worked out at 37.6%. Further, the viability at 15 µM in the test on HCT-116 [1] is 29.2%. The IC50 in the test with HCT-116 [5] turned out to be 7.5 µM.
Take `Cc1ccc(-c2oc3ccccc3c(=O)c2O)cc1`: the viability at 15 µM with HCT-116 [1] came out at 59.3%.
Consider `COc1cccc(/C=C/C(=O)c2ccccc2O)c1`, for which the viability at 15 µM with HCT-116 [1] was found to be 89.6%.
Turning to `O=C(/C=C/c1ccc(Cl)cc1)c1ccccc1O`, the viability at 10 µM with HCT-116 [4] turned out to be 84.8%. Moreover, in the test with HCT-116 [1], the viability at 15 µM was found to be 69.1%. The IC50 in the test on HCT-116 [5] is 20.9 µM.
Turning to `O=C(/C=C/c1cccc(Br)c1)c1ccccc1O`, the outcome with HCT-116 [2], with HCT-116 [15], in the test with HCT-116 [16], in the test on HCT-116 [13] and in the test with HCT-116 [17] was Active. For the same compound, in the test with HCT-116 [4], the viability at 10 µM was found to be 48.4%. Further, the viability at 15 µM in the test with HCT-116 [1] amounted to 29.6%. The Activity result with HCT-116 [10] was “Dose-dependent effect”. Moreover, in the test with HCT-116 [5], the IC50 amounted to 10.9 µM.
On to `COc1ccc(/C=C/C(=O)c2ccccc2O)cc1`, for which the viability at 15 µM with HCT-116 [1] was determined as 89.1%.
On to `COc1ccc(-c2oc3ccccc3c(=O)c2O)cc1OC` [3-HYDROXY-3',4'-DIMETHOXYFLAVONE], for which, in the test on HCT-116 [1], the viability at 15 µM worked out at 78.1%.
For `Cc1ccc(/C=C/C(=O)c2ccccc2O)cc1`, the viability at 15 µM in the test on HCT-116 [1] was found to be 89.1%.
Turning to `COc1cccc(/C=C/C(=O)c2ccccc2O)c1O`, the viability at 15 µM in the test on HCT-116 [1] came to 84.7%.
Take `COc1cc(-c2oc3ccccc3c(=O)c2O)cc(OC)c1OC`: the viability at 15 µM with HCT-116 [1] is 70%.
With `COc1ccc(OC)c(-c2oc3ccccc3c(=O)c2O)c1`, the viability at 15 µM in the test on HCT-116 [1] is 76.6%.
Regarding `O=C(/C=C/c1ccc(F)cc1)c1ccccc1O`, the viability at 10 µM in the test with HCT-116 [4] was found to be 85.2%. For the same compound, the viability at 15 µM in the test on HCT-116 [1] worked out at 74.9%. Further, the IC50 in the test with HCT-116 [5] amounted to 20.5 µM.
Turning to `O=C(/C=C/c1ccc(Br)cc1)c1ccccc1O`, in the test with HCT-116 [4], the viability at 10 µM was determined as 85.5%. In the test on HCT-116 [1], the viability at 15 µM came to 68.4%. Besides, the IC50 in the test with HCT-116 [5] is 19.1 µM.
